Measured values: ChEMBL document CHEMBL1127464, “Inhibitors of HIV-1 proteinase containing 2-heterosubstituted 4-amino-3-hydroxy-5-phenylpentanoic acid: synthesis, enzyme inhibition, and antiviral activity” (J Med Chem, 1994)

Experiments:
[1] = biological target: Human immunodeficiency virus type 1 protease (Human immunodeficiency virus 1, UniProt Q72874); assay: Inhibitory constant against HIV-1 protease
Procedure, shortened: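 HIV-1 proteinase expressed in E. coli JM 105 and purified to homogeneity. Initial rates were taken from the absorbance decrease at 298 nm. IC50 came from a fit of the initial velocities. Ki was derived from IC50 accounting for enzyme, substrate and Km. Mean of two determinations.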

[2] = system: Human immunodeficiency virus 1; assay: Antiviral activity by observing cytopathic effect induced by HIV-1 strain IIIB in de novo infected MT-4 cells; type: functional, organism-based; conditions: Human immunodeficiency virus 1, MT4

SMILES	Ki [1]	IC50 [2]
CC(C)[C@H](NC(=O)OCc1ccccc1)C(=O)N[C@@H](Cc1ccccc1)[C@@H](O)[C@@H](NCc1ccccc1)C(=O)N[C@H](C(=O)NCCc1c[nH]c2ccccc12)C(C)C	10.6 nM	> 3000 nM
CC(C)C[C@H](NC(=O)[C@H](NCc1ccccc1)[C@H](O)[C@H](Cc1ccccc1)NC(=O)[C@@H](NC(=O)OCc1ccccc1)C(C)C)C(=O)NCc1ccccc1	44 nM	> 3000 nM
CC[C@H](NC(=O)OCc1ccccc1)C(=O)N[C@@H](Cc1ccccc1)[C@@H](O)[C@@H](NCc1ccccc1)C(=O)N[C@H](C(=O)NCc1ccccc1)C(C)C	17.1 nM	2000 nM
CC(C)[C@H](NC(=O)OCc1ccccc1)C(=O)N[C@@H](Cc1ccccc1)[C@@H](O)[C@@H](NCCc1ccccc1)C(=O)N[C@H](C(=O)NCc1ccccc1)C(C)C	34 nM	> 3000 nM
CC[C@@H](C)[C@H](NC(=O)OCc1ccccc1)C(=O)N[C@@H](Cc1ccccc1)[C@@H](O)[C@@H](NCc1ccccc1)C(=O)N[C@H](C(=O)NCc1ccccc1)C(C)C	8.3 nM	> 3000 nM
CC(C)[C@H](NC(=O)[C@H](NCc1ccccc1)[C@H](O)[C@H](Cc1ccccc1)NC(=O)[C@@H](NC(=O)N(C)Cc1nc2ccccc2[nH]1)C(C)C)C(=O)NCc1ccccc1	10.2 nM	270 nM
CC(C)[C@H](NC(=O)c1ccc2ccccc2n1)C(=O)N[C@@H](Cc1ccccc1)[C@@H](O)[C@@H](NCc1ccccc1)C(=O)N[C@H](C(=O)NCc1ccccc1)C(C)C	10.2 nM	1610 nM
CC(C)[C@H](NC(=O)OCc1ccccc1)C(=O)N[C@@H](Cc1ccccc1)[C@@H](O)[C@@H](NCc1ccccc1)C(=O)N[C@H](C(=O)NCc1nc2ccccc2[nH]1)C(C)C	13 nM	140 nM
CC(C)[C@H](NC(=O)[C@H](NCc1ccccc1)[C@H](O)[C@H](Cc1ccccc1)NC(=O)[C@H](CO)NC(=O)OCc1ccccc1)C(=O)NCc1ccccc1	153 nM	2500 nM
CC(C)[C@H](NC(=O)[C@H](NCc1ccccc1)[C@H](O)[C@H](Cc1ccccc1)NC(=O)[C@H](Cc1cnc[nH]1)NC(=O)OCc1ccccc1)C(=O)NCc1ccccc1	29 nM	> 3000 nM
CC(C)[C@H](NC(=O)OCc1ccccc1)C(=O)N[C@@H](Cc1ccccc1)[C@@H](O)[C@@H](NCc1ccccc1)C(=O)N[C@H](C(=O)NCc1ccccn1)C(C)C	12 nM	1140 nM
CC(C)[C@H](NC(=O)OCc1ccccc1)C(=O)N[C@@H](Cc1ccccc1)[C@@H](O)[C@@H](NC1CCCCC1)C(=O)N[C@H](C(=O)NCc1ccccc1)C(C)C	33.5 nM	940 nM
CC(C)[C@H](NC(=O)[C@H](NCc1ccccc1)[C@H](O)[C@H](Cc1ccccc1)NC(=O)[C@H](C)NC(=O)OCc1ccccc1)C(=O)NCc1ccccc1	34 nM	> 3000 nM
CC(C)[C@H](NC(=O)OCc1ccccc1)C(=O)N[C@@H](Cc1ccccc1)[C@@H](O)[C@@H](NCc1ccccc1)C(=O)N[C@@H](C(=O)NCc1ccccc1)C(C)(C)C.CC(C)[C@H](NC(=O)OCc1ccccc1)C(=O)N[C@@H](Cc1ccccc1)[C@@H](O)[C@@H](NCc1ccccc1)C(=O)N[C@H](C(=O)NCc1ccccc1)C(C)(C)C (stereo in doubt; 33(4:1))	> 3000 nM	> 3000 nM
CC(C)[C@H](NC(=O)OCc1ccccc1)C(=O)N[C@@H](Cc1ccccc1)[C@@H](O)[C@@H](SCc1ccccc1)C(=O)N[C@H](C(=O)NCc1ccccc1)C(C)C	10 nM	330 nM
CC(C)[C@H](NC(=O)OCc1ccccc1)C(=O)N[C@@H](Cc1ccccc1)[C@@H](O)[C@@H](NCc1ccc(Br)cc1)C(=O)N[C@H](C(=O)NCc1ccccc1)C(C)C	23 nM	350 nM
CCCCN[C@@H](C(=O)N[C@H](C(=O)NCc1ccccc1)C(C)C)[C@H](O)[C@H](Cc1ccccc1)NC(=O)[C@@H](NC(=O)OCc1ccccc1)C(C)C	23 nM	> 3000 nM
CC(C)[C@H](NC(=O)[C@H](NCc1ccccc1)[C@H](O)[C@H](Cc1ccccc1)NC(=O)[C@H](CC(N)=O)NC(=O)OCc1ccccc1)C(=O)NCc1ccccc1	10.4 nM	1010 nM
CC(C)[C@H](NC(=O)OCc1ccccc1)C(=O)N[C@@H](Cc1ccccc1)[C@@H](O)[C@@H](Nc1ccccc1)C(=O)N[C@H](C(=O)NCc1ccccc1)C(C)C	6.9 nM	1340 nM
CC(C)[C@H](NC(=O)OCc1ccccc1)C(=O)N[C@@H](Cc1ccccc1)[C@@H](O)[C@@H](NCCc1ccccn1)C(=O)N[C@H](C(=O)NCc1ccccc1)C(C)C	200 nM	> 3000 nM
